Assays:
UACC-257 [1] = test: Growth inhibition of human UACC257 cells after 48 hrs by sulforhodamine B assay; assay type: functional, cell-based; conditions: UACC-257, 48 h
In short: (§1)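 Cells grown in RPMI 1640 with 5% FBS and 2 mM L-glutamine, seeded at 5,000–40,000 cells/well according to doubling time. After 24 h, time-zero plates are TCA-fixed. Five concentrations (10-fold or ½log dilutions, DMSO stocks) are applied for 48 h at 37 °C, 5% CO₂. Cells are TCA-fixed, SRB-stained and read at 515 nm. IC₅₀ is taken from [(Ti−Tz)/(C−Tz)]×100 = 50.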

IGROV-1 = test: Growth inhibition of human IGROV1 cells after 48 hrs by sulforhodamine B assay; assay type: functional, cell-based; conditions: IGROV-1, 48 h; in short: as §1
OVCAR-8 = test: Growth inhibition of human OVCAR8 cells after 48 hrs by sulforhodamine B assay; assay type: functional, cell-based; in short: as §1
NCI/ADR-RES = test: Growth inhibition of human NCI/ADR-RES cells after 48 hrs by sulforhodamine B assay; assay type: functional, cell-based; in short: as §1
786-0 = test: Growth inhibition of human 786-0 cells after 48 hrs by sulforhodamine B assay; assay type: functional, cell-based; conditions: 786-0, 48 h
In short: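 Five-dose SRB assay. Cells in RPMI 1640 with 5% FBS and 2 mM L-glutamine were seeded at 5,000–40,000 cells/well, with a TCA-fixed time-zero plate (Tz) taken at 24 h. Compound stocks were in DMSO, serially diluted 10-fold or ½-log to five concentrations, and incubated 48 h at 37 °C. Plates were stained with SRB and read at 515 nm. IC₅₀ was taken where [(Ti−Tz)/(C−Tz)]×100 = 50.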

EKVX = test: Cytotoxicity against human EKVX cells assessed as cell growth at 0.001 uM after 48 hrs by sulforhodamine B assay; assay type: functional; conditions: read-out: Activity
U-251 = test: Cytotoxicity against human U251 cells assessed as cell growth at 0.001 uM after 48 hrs by sulforhodamine B assay; assay type: functional; conditions: U-251, 48 h, read-out: Activity
LOX IMVI [2] = test: Cytotoxicity against human LOXIMVI cells assessed as cell growth at 0.001 uM after 48 hrs by sulforhodamine B assay; assay type: functional; conditions: read-out: Activity
SK-MEL-2 [3] = test: Cytotoxicity against human SK-MEL-2 cells assessed as cell growth at 0.001 uM after 48 hrs by sulforhodamine B assay; assay type: functional; conditions: SK-MEL-2, 48 h, read-out: Activity
OVCAR-4 [4] = test: Cytotoxicity against human OVCAR4 cells assessed as cell growth at 0.001 uM after 48 hrs by sulforhodamine B assay; assay type: functional; conditions: OVCAR-4, 48 h, read-out: Activity
SNB-75 [5] = test: Cytotoxicity against human SNB75 cells assessed as cell growth at 100 nM after 48 hrs by sulforhodamine B assay; assay type: functional; conditions: SNB-75, 48 h, read-out: Activity
UACC-257 [6] = test: Cytotoxicity against human UACC257 cells assessed as cell growth at 100 nM after 48 hrs by sulforhodamine B assay; assay type: functional; conditions: UACC-257, 48 h, read-out: Activity
OVCAR-3 = test: Cytotoxicity against human OVCAR-3 cells assessed as cell growth at 100 nM after 48 hrs by sulforhodamine B assay; assay type: functional; conditions: OVCAR-3, 48 h, read-out: Activity
NCI-H522 = test: Cytotoxicity against human NCI-H522 cells assessed as cell growth at 0.01 uM after 48 hrs by sulforhodamine B assay; assay type: functional; conditions: NCI-H522, 48 h, read-out: Activity
SW-620 = test: Cytotoxicity against human SW620 cells assessed as cell growth at 0.01 uM after 48 hrs by sulforhodamine B assay; assay type: functional; conditions: SW-620, 48 h, read-out: Activity
UO-31 = test: Cytotoxicity against human UO31 cells assessed as cell growth at 100 nM after 48 hrs by sulforhodamine B assay; assay type: functional; conditions: UO-31, 48 h, read-out: Activity
SK-MEL-2 [7] = test: Cytotoxicity against human SK-MEL-2 cells assessed as cell growth at 10 uM after 48 hrs by sulforhodamine B assay; assay type: functional; conditions: SK-MEL-2, 48 h, read-out: Activity
UACC-257 [8] = test: Cytotoxicity against human UACC257 cells assessed as cell growth at 10 uM after 48 hrs by sulforhodamine B assay; assay type: functional; conditions: UACC-257, 48 h, read-out: Activity
OVCAR-4 [9] = test: Cytotoxicity against human OVCAR4 cells assessed as cell growth at 10 uM after 48 hrs by sulforhodamine B assay; assay type: functional; conditions: OVCAR-4, 48 h, read-out: Activity
COLO 205 = test: Cytotoxicity against human COLO205 cells assessed as cell growth at 1 uM after 48 hrs by sulforhodamine B assay; assay type: functional; conditions: COLO 205, 48 h, read-out: Activity
In short: (§2)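 Cells grown in RPMI 1640 with 5% FBS and 2 mM L-glutamine, seeded at 5,000–40,000 cells/well by doubling time. Time-zero plates TCA-fixed after 24 h. Five concentrations (10-fold or half-log dilutions from DMSO stock) added; 48 h at 37 °C, 5% CO2. Cold TCA fixation (final 10%, 60 min, 4 °C), 0.4% SRB stain, dye solubilized in 10 mM trizma base, A515.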

SF-295 = test: Cytotoxicity against human SF295 cells assessed as cell growth at 1 uM after 48 hrs by sulforhodamine B assay; assay type: functional; conditions: SF-295, 48 h, read-out: Activity
SNB-19 = test: Cytotoxicity against human SNB19 cells assessed as cell growth at 1 uM after 48 hrs by sulforhodamine B assay; assay type: functional; conditions: SNB-19, 48 h, read-out: Activity
SNB-75 [10] = test: Cytotoxicity against human SNB75 cells assessed as cell growth at 1 uM after 48 hrs by sulforhodamine B assay; assay type: functional; conditions: SNB-75, 48 h, read-out: Activity
BT-549 = test: Cytotoxicity against human BT549 cells assessed as cell growth at 0.01 uM after 48 hrs by sulforhodamine B assay; assay type: functional; conditions: BT-549, 48 h, read-out: Activity; in short: as §2
LOX IMVI [11] = test: Cytotoxicity against human LOXIMVI cells assessed as cell growth at 1 uM after 48 hrs by sulforhodamine B assay; assay type: functional; conditions: read-out: Activity
OVCAR-5 = test: Cytotoxicity against human OVCAR5 cells assessed as cell growth at 1 uM after 48 hrs by sulforhodamine B assay; assay type: functional; conditions: OVCAR-5, 48 h, read-out: Activity
NCI-H460 = test: Cytotoxicity against human NCI-H460 cells assessed as cell growth at 10 uM after 48 hrs by sulforhodamine B assay; assay type: functional; conditions: NCI-H460, 48 h, read-out: Activity
SF-268 = test: Growth inhibition of human SF268 cells after 48 hrs by sulforhodamine B assay; assay type: functional, cell-based; conditions: SF-268, 48 h; in short: as §1
[12] = read-out: LC50 (the source's name)

CC(=O)c1ccccc1-c1ccc(-c2ccnc(NC(=O)Nc3cc(N4CCOCC4)cc(C(F)(F)F)c3)n2)cn1
GI50 (UACC-257 [1]): 15.9 µM
IC50 (UACC-257 [1]): > 100 µM
TGI (UACC-257 [1]): > 100 µM
CC50 (UACC-257 [1]; [12]): > 100 µM
GI50 (IGROV-1): > 100 µM
IC50 (IGROV-1): 6.18 µM
TGI (IGROV-1): > 100 µM
CC50 (IGROV-1; [12]): > 100 µM
TGI (OVCAR-8; Homo sapiens, OVCAR-8, 48 h): > 100 µM
CC50 (OVCAR-8; Homo sapiens, OVCAR-8, 48 h, read-out: LC50 (the source's name)): > 100 µM
IC50 (OVCAR-8; ovcar-8): Not Active
TGI (NCI/ADR-RES; Homo sapiens, NCI/ADR-RES, 48 h): > 100 µM
CC50 (NCI/ADR-RES; Homo sapiens, NCI/ADR-RES, 48 h, read-out: LC50 (the source's name)): > 100 µM
IC50 (NCI/ADR-RES; nci/adr-res): Not Active
GI50 (786-0): 9.42 µM
IC50 (786-0): 13 µM
LC50 (50% lethal concentration) (786-0): > 100 µM
TGI (786-0): > 100 µM
growth at 0.001 µM (EKVX): 95%
growth at 0.001 µM (U-251): 93%
growth at 0.001 µM (LOX IMVI [2]): 104%
growth at 0.001 µM (SK-MEL-2 [3]): 102%
growth at 0.001 µM (OVCAR-4 [4]): 110%
growth at 0.1 µM (SNB-75 [5]): 89%
growth at 0.1 µM (UACC-257 [6]): 83%
growth at 0.1 µM (OVCAR-3): 109%
growth at 0.01 µM (NCI-H522): 103%
growth at 0.01 µM (SW-620): 106%
growth at 0.1 µM (UO-31): 80%
growth at 10 µM (SK-MEL-2 [7]): -9%
growth at 10 µM (UACC-257 [8]): 92%
growth at 10 µM (OVCAR-4 [9]): 91%
growth at 1 µM (COLO 205): 106%
growth at 1 µM (SF-295): 48%
growth at 1 µM (SNB-19): 85%
growth at 1 µM (SNB-75 [10]): 36%
growth at 0.01 µM (BT-549): 91%
growth at 1 µM (LOX IMVI [11]): 54%
growth at 1 µM (OVCAR-5): 96%
growth at 10 µM (NCI-H460): 88%
GI50 (SF-268): > 100 µM
IC50 (SF-268): 40.2 µM
TGI (SF-268): > 100 µM
CC50 (SF-268; [12]): > 100 µM

From ChEMBL document CHEMBL1165943, “Design and synthesis of new anticancer pyrimidines with multiple-kinase inhibitory effect” (Bioorg Med Chem, 2010)
